Test results from ChEMBL document CHEMBL4033667, “Design, synthesis, and identification of a novel napthalamide-isoselenocyanate compound NISC-6 as a dual Topoisomerase-IIα and Akt pathway inhibitor, and evaluation of its anti-melanoma activity” (Eur J Med Chem, 2017).
Active and inactive are the calls of the source. The calls are words filed in the database; no cut-off is given here.

Experiments:
UACC-903 [1] = assay: Antiproliferative activity against human UACC-903 cells harboring BRAF V600E mutant after 48 hrs by MTT assay; format: functional, cell-based; conditions: UACC-903, 48 h
Procedure, shortened: (§1)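 MTT viability in melanoma lines grown in DMEM with 10% FBS and pen/strep at 37 °C, 5% CO2. 3000 cells/well, settled overnight, then exposed to compound (0 to 50 µM) in triplicate for 24, 48 or 72 h. MTT (5.0 mg/mL solution) added 3 h before termination. IC50 from non-linear regression (variable slope), mean ± SD.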

UACC-903 [2] = assay: Antiproliferative activity against human UACC-903 cells harboring BRAF V600E mutant after 72 hrs by MTT assay; format: functional, cell-based; conditions: UACC-903, 72 h; procedure, shortened: as §1
[3] = Antiproliferative activity against human 1205 Lu cells harboring BRAF V600E mutant after 24 hrs by MTT assay; format: functional, cell-based; procedure, shortened: as §1
[4] = Antiproliferative activity against human 1205 Lu cells harboring BRAF V600E mutant after 48 hrs by MTT assay; format: functional, cell-based; procedure, shortened: as §1
[5] = Antiproliferative activity against human A375M cells harboring BRAF V600E mutant after 24 hrs by MTT assay; format: functional, cell-based; procedure, shortened: as §1
[6] = Antiproliferative activity against human A375M cells harboring BRAF V600E mutant after 48 hrs by MTT assay; format: functional, cell-based; procedure, shortened: as §1
CHL-1 [7] = assay: Antiproliferative activity against human CHL-1 cells harboring wild type BRAF after 24 hrs by MTT assay; format: functional, cell-based; conditions: CHL-1, 24 h; procedure, shortened: as §1
CHL-1 [8] = assay: Antiproliferative activity against human CHL-1 cells harboring wild type BRAF after 48 hrs by MTT assay; format: functional, cell-based; conditions: CHL-1, 48 h; procedure, shortened: as §1
CHL-1 [9] = assay: Antiproliferative activity against human CHL-1 cells harboring wild type BRAF after 72 hrs by MTT assay; format: functional, cell-based; conditions: CHL-1, 72 h; procedure, shortened: as §1
NHDF = assay: Cytotoxicity against human NHDF cells assessed as reduction in cell viability at 5 uM after 48 hrs by MTT assay; format: cell-based
Procedure, shortened: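 nHDF normal fibroblasts grown in serum-free fibroblast basal medium with growth kit and pen/strep/amphotericin B. Treated 48 h at set concentrations, with viability read by MTT assay.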

[10] = target: DNA topoisomerase 2-alpha (Homo sapiens) (UniProt P11388); assay: Inhibition of human DNA topoisomerase 2alpha assessed as decrease in relaxation of supercoiled pBR322 DNA at 0.5 to 5 uM after 1 hr by ethidium bromide staining-based agarose gel electrophoresis
Sequence of DNA topoisomerase 2-alpha (Homo sapiens) (P11388 whole entry): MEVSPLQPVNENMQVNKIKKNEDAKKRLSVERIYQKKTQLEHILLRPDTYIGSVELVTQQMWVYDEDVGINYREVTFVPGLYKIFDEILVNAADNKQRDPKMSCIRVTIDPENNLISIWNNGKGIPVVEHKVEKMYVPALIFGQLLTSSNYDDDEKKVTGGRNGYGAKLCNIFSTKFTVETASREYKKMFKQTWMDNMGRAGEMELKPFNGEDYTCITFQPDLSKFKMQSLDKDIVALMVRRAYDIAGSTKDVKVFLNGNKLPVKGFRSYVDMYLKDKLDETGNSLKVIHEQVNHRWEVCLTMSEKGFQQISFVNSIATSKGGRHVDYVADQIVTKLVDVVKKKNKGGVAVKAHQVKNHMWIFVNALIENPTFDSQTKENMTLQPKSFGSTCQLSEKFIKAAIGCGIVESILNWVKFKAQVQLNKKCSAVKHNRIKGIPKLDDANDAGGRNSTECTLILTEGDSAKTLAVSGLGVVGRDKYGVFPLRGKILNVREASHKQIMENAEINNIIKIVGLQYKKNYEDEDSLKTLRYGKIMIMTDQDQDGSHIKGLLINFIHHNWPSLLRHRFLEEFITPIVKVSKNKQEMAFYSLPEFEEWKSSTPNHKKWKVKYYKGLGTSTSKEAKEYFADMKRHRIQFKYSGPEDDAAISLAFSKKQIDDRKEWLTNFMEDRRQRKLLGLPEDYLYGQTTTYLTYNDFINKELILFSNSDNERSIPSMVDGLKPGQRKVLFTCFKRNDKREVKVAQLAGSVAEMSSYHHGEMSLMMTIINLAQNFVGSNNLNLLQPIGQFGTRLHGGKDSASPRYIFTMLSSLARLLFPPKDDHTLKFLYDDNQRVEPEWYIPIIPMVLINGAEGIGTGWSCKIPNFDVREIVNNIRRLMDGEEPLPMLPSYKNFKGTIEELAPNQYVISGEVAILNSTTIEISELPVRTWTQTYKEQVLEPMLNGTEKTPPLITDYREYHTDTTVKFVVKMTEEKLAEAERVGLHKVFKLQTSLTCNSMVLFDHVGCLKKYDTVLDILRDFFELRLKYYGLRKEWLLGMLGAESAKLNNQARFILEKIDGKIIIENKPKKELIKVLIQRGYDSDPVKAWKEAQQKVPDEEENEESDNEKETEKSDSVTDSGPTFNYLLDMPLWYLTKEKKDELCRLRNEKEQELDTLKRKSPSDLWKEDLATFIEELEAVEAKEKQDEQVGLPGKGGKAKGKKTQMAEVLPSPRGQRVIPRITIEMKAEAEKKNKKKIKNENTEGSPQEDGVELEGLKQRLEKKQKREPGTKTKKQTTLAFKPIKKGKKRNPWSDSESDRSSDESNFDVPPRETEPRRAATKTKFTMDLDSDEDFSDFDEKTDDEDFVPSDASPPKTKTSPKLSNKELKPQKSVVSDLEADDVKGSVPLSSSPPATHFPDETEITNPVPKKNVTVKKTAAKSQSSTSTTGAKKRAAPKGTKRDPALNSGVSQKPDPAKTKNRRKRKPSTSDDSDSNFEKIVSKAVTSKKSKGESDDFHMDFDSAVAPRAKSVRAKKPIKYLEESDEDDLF
Procedure, shortened: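 Kit-based relaxation assay: supercoiled plasmid DNA with 4 units of human Topo-IIα in assay buffer plus test agent or DMSO at 37 °C (1 h in legend, 30 min in methods). Stopped with 10% SDS, then proteinase K 15 min at 37 °C. Run on 1% agarose 1-2 h, ethidium bromide 2 h, destain 15 min in TAE, UV imaging.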

Homo sapiens = species on record: Homo sapiens; assay: Inhibition of DNA topoisomerase 2 in human UACC-903 cells assessed as increase in H2AX phosphorylation at 5 uM after 6 hrs by DAPI staining-based immunocytochemistry analysis; format: cell-based
Procedure, shortened: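 UACC903 cells (1.6 × 10^5) on coverslips overnight, then 5 µM or DMSO for 6 h. Fixed in 4% formaldehyde and blocked 1 h (0.3% Triton X-100, 5% donkey serum). Anti-p-H2A.X 1:500 overnight at 4 °C, then Alexa Fluor 488 secondary 1:500 with phalloidin for 1 h. DAPI mounting, imaged at 60X.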

[11] = target: Mitogen-activated protein kinase; ERK1/ERK2 (Homo sapiens) (UniProt P27361+P28482); assay: Inhibition of Erk1/2 phosphorylation in human UACC-903 cells at 2.5 to 5 uM after 24 hrs by Western blot analysis; format: cell-based
Sequence of Mitogen-activated protein kinase; ERK1/ERK2 (Homo sapiens) (P27361 whole entry, looked up): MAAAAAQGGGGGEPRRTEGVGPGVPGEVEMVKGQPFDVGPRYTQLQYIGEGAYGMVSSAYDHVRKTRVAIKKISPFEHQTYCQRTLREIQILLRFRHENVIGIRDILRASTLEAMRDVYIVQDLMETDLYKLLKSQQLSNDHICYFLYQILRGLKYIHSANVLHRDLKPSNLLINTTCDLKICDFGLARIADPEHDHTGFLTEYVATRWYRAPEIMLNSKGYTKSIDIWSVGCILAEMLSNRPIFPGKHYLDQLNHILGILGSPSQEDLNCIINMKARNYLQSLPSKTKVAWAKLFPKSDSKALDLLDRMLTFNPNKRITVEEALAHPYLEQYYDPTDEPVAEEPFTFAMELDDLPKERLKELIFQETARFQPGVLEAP
Sequence of Mitogen-activated protein kinase; ERK1/ERK2 (Homo sapiens) (P28482 whole entry, looked up): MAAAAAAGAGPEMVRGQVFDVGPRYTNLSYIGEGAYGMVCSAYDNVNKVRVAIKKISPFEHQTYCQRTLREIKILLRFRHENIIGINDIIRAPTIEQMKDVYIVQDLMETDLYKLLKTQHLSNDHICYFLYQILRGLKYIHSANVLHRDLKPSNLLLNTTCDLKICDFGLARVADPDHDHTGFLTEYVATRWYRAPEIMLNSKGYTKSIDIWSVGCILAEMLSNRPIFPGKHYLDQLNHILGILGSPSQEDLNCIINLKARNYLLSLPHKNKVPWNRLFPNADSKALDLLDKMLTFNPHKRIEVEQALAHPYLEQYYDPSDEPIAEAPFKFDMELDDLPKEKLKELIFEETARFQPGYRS

UACC-903 [12] = assay: Induction of apoptosis in human UACC-903 cells assessed as viable cells at 5 uM after 24 hrs by Annexin-V/7-AAD staining-based fluorescence assay (reference value: 83.90%); format: functional; conditions: UACC-903, 24 h, read-out: Activity
UACC-903 [13] = assay: Induction of apoptosis in human UACC-903 cells assessed as early apoptotic cells at 5 uM after 24 hrs by Annexin-V/7-AAD staining-based fluorescence assay (reference value: 13.15%); format: functional
UACC-903 [14] = assay: Induction of apoptosis in human UACC-903 cells assessed as late apoptotic cells at 5 uM after 24 hrs by Annexin-V/7-AAD staining-based fluorescence assay (reference value: 2.78%); format: functional
UACC-903 [15] = assay: Induction of apoptosis in human UACC-903 cells assessed as necrotic cells at 5 uM after 24 hrs by Annexin-V/7-AAD staining-based fluorescence assay (reference value: 0.17%); format: functional
UACC-903 [16] = assay: Induction of apoptosis in human UACC-903 cells assessed as viable cells at 10 uM after 24 hrs by Annexin-V/7-AAD staining-based fluorescence assay (reference value: 83.90%); format: functional; conditions: UACC-903, 24 h, read-out: Activity
UACC-903 [17] = assay: Induction of apoptosis in human UACC-903 cells assessed as late apoptotic cells at 10 uM after 24 hrs by Annexin-V/7-AAD staining-based fluorescence assay (reference value: 2.78%); format: functional
UACC-903 [18] = assay: Induction of apoptosis in human UACC-903 cells assessed as necrotic cells at 10 uM after 24 hrs by Annexin-V/7-AAD staining-based fluorescence assay (reference value: 0.17%); format: functional
UACC-903 [19] = assay: Induction of apoptosis in human UACC-903 cells assessed as increase in caspase 3/7 activity by measuring viable cells at 5 uM after 24 hrs by 7-AAD staining-based fluorescence assay (reference value: 77.50%); format: functional
Procedure, shortened: (§2)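 Muse caspase-3/7 kit on UACC903 cells after 24 h at given doses or DMSO. Cell-permeant NucView DEVD-linked DNA dye fluoresces after cleavage by active caspase 3/7. 7-AAD marks cells with compromised membranes. Gates: live, early apoptotic (caspase+/7-AAD−), late apoptotic (both +), necrotic (7-AAD+ only).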

UACC-903 [20] = assay: Induction of apoptosis in human UACC-903 cells assessed as increase in caspase 3/7 activity by measuring late apoptotic cells at 5 uM after 24 hrs by 7-AAD staining-based fluorescence assay (reference value: 6.08%); format: functional; procedure, shortened: as §2
UACC-903 [21] = assay: Induction of apoptosis in human UACC-903 cells assessed as increase in caspase 3/7 activity by measuring necrotic cells at 5 uM after 24 hrs by 7-AAD staining-based fluorescence assay (reference value: 0.34%); format: functional; procedure, shortened: as §2
UACC-903 [22] = assay: Induction of apoptosis in human UACC-903 cells assessed as increase in caspase 3/7 activity by measuring early apoptotic cells at 10 uM after 24 hrs by 7-AAD staining-based fluorescence assay (reference value: 16.08%); format: functional; procedure, shortened: as §2
UACC-903 [23] = assay: Antitumor activity against human UACC-903 cells xenografted in Harlan Sprague Dawley mouse assessed as reduction in tumor burden at 0.6 umole, ip administered 3 times a week measured on day 40 relative to vehicle-treated control; format: functional; design: scale not given: the % may be the effect or the level left
Procedure, shortened: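 5×10^6 UACC 903 cells in 0.2 mL DMEM/10% FBS injected s.c. into both flanks of 4-6 week female athymic nude mice. From day 6, randomised groups (5 mice, 2 tumours each) received i.p. DMSO or 0.6 µmole in DMSO (100 µL) three times weekly. Caliper tumour volume and body weight taken thrice weekly to day 40; mean ± SEM.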

CHL-1 [24] = assay: Potency index, ratio of PLX-4032 IC50 to test compound IC50 for human CHL-1 cells harboring wild type BRAF after 72 hrs; format: functional

SMILES: O=C1c2cccc3cccc(c23)C(=O)N1CCCCCCN=C=[Se]
- IC50 (UACC-903 [1]): 2.5 µM
- IC50 (UACC-903 [2]): 1.7 µM
- IC50 [3]: 13.4 µM
- IC50 [4]: 10.6 µM
- IC50 [5]: 11.8 µM
- IC50 [6]: 2.7 µM
- IC50 (CHL-1 [7]): 13.7 µM
- IC50 (CHL-1 [8]): 1.5 µM
- IC50 (CHL-1 [9]): 0.8 µM
- Activity (NHDF): > 70%
- inhibition [10]: Active
- inhibition (Homo sapiens): Active
- inhibition [11]: inactive
- viability at 5 µM (UACC-903 [12]): 83.2%
- Activity (UACC-903 [13]): 11.47%
- Activity (UACC-903 [14]): 4.52%
- Activity (UACC-903 [15]): 0.84%
- viability at 10 µM (UACC-903 [16]): 49.1%
- Activity (UACC-903 [17]): 15.52%
- Activity (UACC-903 [18]): 0.35%
- Activity (UACC-903 [19]): 69.34%
- Activity (UACC-903 [20]): 9.86%
- Activity (UACC-903 [21]): 0.08%
- Activity (UACC-903 [22]): 3%
- Activity (UACC-903 [23]): 69%
- Ratio IC50 (CHL-1 [24]): 15
